# PAD4 inh: PAD4 (human) enzyme inhibition. Q9UM07. inhibition, % at 6.36 µM. recombinant PAD4, RCA probe fluorescence polarization. 330,000 tested, 0.41% active;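 active = percent inhibition above a cutoff equal to the mean of all tested compounds plus 3 SD, cut at about 15% in these data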
# Fh CTSL1 inh: counter-screen for PFM18AAP inhibitors: inhibitors of F. hepatica cathepsin L1; recombinant F. hepatica cathepsin L1, Z-Leu-Arg-MCA fluorescence; inhibition, % at 5.96 µM; AID 1906; 300,000 tested, 0.49% active;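 active = inhibition above the mean of all tested compounds plus 3 SD, set per screening campaign, cut at about 17% in these data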
# Apaf1 inhib: blocks human Apaf-1 apoptosome activity; O14727; reconstituted apoptosome caspase-3 activity, DEVD-Rh110 fluorescence; inhibition, % at 20 µM; 330,000 tested, 0.71% active; AID 489030; active = inhibition of at least 40% at 20 µM
#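 Material: biochemical Apaf-1 apoptosome reconstitution. Medium: Hepes buffer, pH 7.5. Also added: cytochrome c activation, bis-DEVD rhodamine 110 substrate. Timing: 30 min compound preincubation, 50 min activation, room temperature. Measured by: rhodamine 110 fluorescence at Ex 480/Em 540 nm.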
# TDP2 absorb: blocks human TDP2 phosphodiesterase activity; O95551; recombinant TDP2, T5PNP hydrolysis, p-nitrophenol absorbance 415 nm; inhibition, % at 12.8 µM; 370,000 tested, 0.34% active;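 active = inhibition above the mean of all tested compounds plus 3 SD, set per campaign, cut at about 25% in these data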
# Target sequence (O95551 whole entry, looked up): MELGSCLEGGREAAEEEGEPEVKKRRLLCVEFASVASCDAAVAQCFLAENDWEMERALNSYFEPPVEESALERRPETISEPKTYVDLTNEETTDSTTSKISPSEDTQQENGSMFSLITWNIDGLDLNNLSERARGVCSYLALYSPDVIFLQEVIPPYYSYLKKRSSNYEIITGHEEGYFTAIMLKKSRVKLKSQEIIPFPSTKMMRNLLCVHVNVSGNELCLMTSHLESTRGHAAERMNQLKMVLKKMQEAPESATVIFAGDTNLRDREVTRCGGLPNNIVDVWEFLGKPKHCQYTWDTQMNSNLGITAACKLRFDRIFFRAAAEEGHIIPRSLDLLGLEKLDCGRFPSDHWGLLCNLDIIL
#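 test system = human TDP2 enzyme | input = TDP2 enzyme at 120 nM final | medium = 50 mM Tris-HCl pH 7.5 with Mg2+, KCl, DTT, BSA | also added = T5PNP substrate, 5 mM | times = 2 h at 37 °C | technique = epi absorbance | benchmarks = high control without enzyme, low control DMSO plus TDP2 | replication = each compound tested once, singlicate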
# GSTO1 counter: GSTO1 inhibition, counter-screen for RBBP9 inhibitors; P78417; recombinant GSTO1, activity-based probe fluorescence polarization; 300,000 tested, 1.1% active; AID 1974; inhibition, % at 5.96 µM;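 active = inhibition above the campaign mean inhibition plus 3 SD, cut at about 35% in these data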
# Target sequence (P78417 whole entry, looked up): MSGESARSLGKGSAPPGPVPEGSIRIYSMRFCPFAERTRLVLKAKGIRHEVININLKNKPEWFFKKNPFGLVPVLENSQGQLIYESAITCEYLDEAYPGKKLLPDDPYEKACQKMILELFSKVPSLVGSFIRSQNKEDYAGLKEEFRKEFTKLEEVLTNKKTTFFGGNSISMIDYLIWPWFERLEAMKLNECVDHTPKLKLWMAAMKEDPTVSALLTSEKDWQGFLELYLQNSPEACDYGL
# Numbers stand for hits; i = inactive; nt = no result given; ! = a repeat was not active. A selection: hits, their analogues and other compounds. The true share with any hit is near 1.8%.
SMILES,PAD4 inh,Fh CTSL1 inh,Apaf1 inhib,TDP2 absorb,GSTO1 counter
O=C(Nc1ccccc1C(=O)NCCCN1CCOCC1)c1cccc([N+](=O)[O-])c1,i,18,i,i,i
C=CCn1c(N)c(C(=O)OC(C)(C)C)c2nc3ccccc3nc21,nt,nt,67.3,i,nt
COc1ccc(NC(=O)CCNC(=O)Cn2cnc3sc4c(c3c2=O)CCCC4)c(OC)c1,i,i,i,i,i
CCCCC(=O)NC(=O)NC(c1ccccc1)c1ccccc1,i,33,i,i,i
CC(=O)c1cc2c(cc1NC(=O)c1ccco1)OCCO2,i,38,i,i,i
CC(=O)c1cc(-c2ccc3nonc3c2)c(=O)n2c1CCC2,nt,nt,nt,i,nt
OCc1cc(C(O)CNCCCCCCOCCCCc2ccccc2)ccc1O (stereo not given),i,i,42!,i,i
COc1ccc(S[C@]2(C(=O)N(C)C)CC(=O)N(C(=O)c3ccccc3)[C@@H]2c2ccc(OC)cc2)cc1,nt,nt,nt,i,nt
ClCc1nnc(-c2ccccc2)o1,i,i,i,i,102
CCCCN1CN2CCc3ccccc3C2CS1(=O)=O (stereo not given),nt,nt,nt,i,nt
Cc1[nH]n(-c2ccccc2)c(=O)c1C(c1ccccc1C(=O)O)c1c(C)[nH]n(-c2ccccc2)c1=O,i,i,i,i,i
COc1cc(/C=N/NC(=O)c2ccncc2)c([N+](=O)[O-])cc1OC,i,i,i,i,i
CC(C)C[C@H]1CN=C(Nc2ccccc2)N1CC1CCCC1,i,i,i,i,i
Cc1cc(-n2c(C)cc(C(=O)CCl)c2C)no1,i,i,i,i,83
COc1ccc(/C=N/Nc2nncc3ccccc23)cc1,i,52,i,i,i
CCOC(=O)Cc1csc(N/C(=N/S(=O)(=O)c2ccc(Cl)cc2)c2ccccc2)n1,i,i,63,i,i
O=C(OCc1cc(=O)n2c(n1)sc1ccccc12)c1ccc(O)cc1,i,i,i,i,i
O=Cc1ccc(-c2cccc(C(=O)O)c2)o1,i,i,i,i,i
CC(C)(C)C(=O)Nc1ccccc1C(=O)N1CCCC1,i,17.4,i,i,i
CCn1cc(C(=O)N[C@H](C(=O)NC(C)(C)CO)C(C)C)c(=O)c2cc3c(cc21)OCO3,i,i,i,25,i
O=C1c2ccccc2C(=O)c2c(O)c(O)cc(O)c21,95.5,nt,i,i,nt
O=C(NCc1ccco1)C1CC(=O)N(CCc2ccccc2)C1 (stereo not given),i,i,i,i,i
Cc1ccc2c(c1)C1C=CCC1C(C(=O)O)N2 (stereo not given),i,i,nt,nt,54
COc1ccc2nc3cc(Cl)ccc3c(Nc3cc(CN4CCCC4)c(O)c(CN4CCCC4)c3)c2n1,i,i,62,i,i
CCn1c(COc2ccc(C)cc2)nnc1SCC(=O)Nc1ccccc1-c1ccccc1,nt,nt,nt,i,nt
SMILES,PAD4 inh,Fh CTSL1 inh,Apaf1 inhib,TDP2 absorb,GSTO1 counter
CCC(C)N(C(=O)CNc1nnnn1-c1ccccc1)C(C)CC (stereo not given),nt,nt,nt,i,nt
Cc1ccc(-c2[nH]nc3c2C(c2ccoc2)C(C#N)=C(N)O3)cc1C (stereo not given),i,i,i,nt,44
Cc1cc(C)c(C)c(OC(=O)c2sc(Cl)nc2C)c1,i,i,i,i,36
Cc1ccc(-c2csc3nc4ccc(C(=O)NCCO)cc4c(=O)n23)cc1,i,i,i,i,i
CN(c1ccc(NC(=O)Cc2cn(C)c3ccccc23)cc1)c1ccccn1,nt,nt,nt,i,nt
COC(=O)Nc1ccccc1C(=O)N1CCCCC1,i,i,i,i,i
COCc1c(C(=O)OCc2nc(N)nc(Nc3ccccc3C)n2)oc2ccccc12,i,17,i,i,i
Oc1ccc(C[C@H]2CNCCN2CCC23CC4CC(CC(C4)C2)C3)cc1,i,i,i,i,i
CSc1ccccc1NC(=O)c1cc(S(=O)(=O)N(C)C)ccc1N1CCCC1,i,i,52,i,i
CCc1ccc2nc(SCC(=O)NCC3CCCO3)c(C#N)cc2c1 (stereo not given),i,i,i,i,i
C=C(CCC(=O)c1ccccc1)C(=O)c1ccccc1,i,41,nt,i,i
O=C(OCCCOC(=O)c1ccc([N+](=O)[O-])o1)c1ccc([N+](=O)[O-])o1,i,23,i,i,i
Cc1ccc(C(=O)OCC(=O)Nc2ccc(C(N)=O)cc2)s1,i,nt,i,i,nt
O=C1C=C(O)c2c(O)cc(O)c(O)c2C1=O,i,i,i,i,72.8
O=C1NCCCC2c3cc(O)c4ccccc4c3OC12N1CCCCC1 (stereo not given),34,29,93,57,81
O=C(c1ccco1)c1coc2c1cc(O)c1ccccc12,i,i,i,i,43
Cc1cc(C)nc(SCC(=O)c2ccc(O)c(O)c2)n1,i,i,i,i,i
Cc1ccc(-c2c(C(=O)NCC(C)C)oc(=O)c3ccccc23)cc1,nt,nt,nt,i,nt
Cc1ccc2c(c1)C(O)(CC(=O)/C=C/C=C/c1ccccc1)C(=O)N2 (stereo not given),i,21,i,i,i
CCCOP(=O)(c1ccc(N(C)C)cc1)C(Nc1ccccc1)c1ccc(C)cc1 (stereo not given),i,21,i,i,i
CC(C)C[C@H](NC(=O)OC(C)(C)C)c1nnc(SCC(=O)Nc2ccc(Br)cc2)o1,i,99.2,i,i,i
O=C(N/N=C\c1ccc([N+](=O)[O-])s1)c1cncc(Br)c1,i,i,i,i,43
O=C(COC(=O)c1ccc([N+](=O)[O-])o1)c1ccccc1,i,i,i,i,i
CC(C)(C)CN1CCC(Oc2cccc(C(=O)N3CCNC(=O)C3(C)C)c2)CC1,i,19,i,i,i
O=C(COC(=O)c1ccc([N+](=O)[O-])s1)Nc1ccc(Cl)cn1,i,44,i,i,i
CC1=NN(c2ccccc2)C(=O)C1N=Nc1ccccc1 (stereo not given),i,i,i,i,i
COc1ccc(C[C@@H]2CN3C(=NC[C@@H]3C)N2C[C@H](C)NC(=O)CCC2CCCCC2)cc1,i,i,i,i,i
COC(=O)[C@]12C[C@H](CC(=O)N3CCN(C(=O)C4CC4)CC3)C(=O)N(Cc3cccc4ccccc34)C1=C[C@H](C(C)C)O[C@@H]2C1CC1,nt,nt,nt,i,nt
COc1ccc(NC(=O)c2cccc(NC(=O)c3ccccc3)c2)cc1,i,i,i,i,i
CN(CCO)c1nc(N)c(C#N)c(CC#N)c1C#N,i,i,i,i,i

# Compound activity: PubChem, several laboratories
